Results reported in ChEMBL document CHEMBL1147630, “New PDMP analogues inhibit process outgrowth in an insect cell line” (Bioorg Med Chem Lett, 2004).
Calls of active or inactive are those of the source. The calls are words filed in the database; no cut-off is given here.

Key:
MRRL-CH1 [1] = assay: Inhibitory effect on outgrowth of MRRL-CH1 cell line at 0.5 uM concentration; Reversible; format: functional, cell-based; details: Manduca sexta
Procedure, shortened: (§1)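 Embryonic Manduca sexta MRRL-CH1 cells, grown attached in DL medium in room air. Analogue in DMSO was added to well cultures 2–4 days after seeding, for 48 h. Drug was then diluted 16-fold by two medium exchanges, and cells were followed for 6 more days. Neurite outgrowth and reversibility were judged from photographs taken at 0, 24 and 48 h of exposure and at 24, 48 and 144 h after removal. Duplicates, with DMSO vehicle control.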

MRRL-CH1 [2] = assay: Inhibitory effect on outgrowth of MRRL-CH1 cell line at 1 uM concentration; Irreversible; format: functional, cell-based; details: Manduca sexta; procedure, shortened: as §1
MRRL-CH1 [3] = assay: Inhibitory effect on outgrowth of MRRL-CH1 cell line at 5 uM concentration; Irreversible; format: functional, cell-based; details: Manduca sexta; procedure, shortened: as §1
MRRL-CH1 [4] = assay: Inhibitory effect on outgrowth of MRRL-CH1 cell line at 0.5 uM concentration; No Effect; format: functional, cell-based; details: Manduca sexta; procedure, shortened: as §1
SH-SY5Y = assay: Concentration required to inhibit neurite outgrowth in SH-SY5Y cell line; format: functional, cell-based
MRRL-CH1 [5] = assay: Inhibitory effect on outgrowth of MRRL-CH1 cell line at 1 uM concentration; No Effect; format: functional, cell-based; details: Manduca sexta; procedure, shortened: as §1
MRRL-CH1 [6] = assay: Inhibitory effect on outgrowth of MRRL-CH1 cell line at 5 uM concentration; No Effect; format: functional, cell-based; details: Manduca sexta; procedure, shortened: as §1
Rattus norvegicus = organism: Rattus norvegicus; assay: Concentration required to reduce the length of total axon plexus in rat embryonic hippocampal neurons; format: functional

Compound | Inhibitory effect (MRRL-CH1 [1]) | Inhibitory effect (MRRL-CH1 [2]) | Inhibitory effect (MRRL-CH1 [3]) | Inhibitory effect (MRRL-CH1 [4]) | Concentration (SH-SY5Y) [µM] | Inhibitory effect (MRRL-CH1 [5]) | Inhibitory effect (MRRL-CH1 [6]) | Concentration (Rattus norvegicus) [µM]
CCCCCCCCCC(=O)N[C@H](CN1CCOCC1)[C@H](O)c1ccc(OC(C)(C)C)cc1 | Reversible | Irreversible | Irreversible | – | – | – | – | –
CCCCCCCCCC(=O)N[C@H](CN1CCOCC1)[C@H](O)c1ccccc1 | – | – | – | inactive | 20 | inactive | inactive | 50
CCCCCCCCCC(=O)N[C@H](CN1CCOCC1)[C@H](O)c1ccc2c(c1)OCO2 | Reversible | Irreversible | Irreversible | – | – | – | – | –
CCCCCCCCCC(=O)N[C@H](CN1CCOCC1)[C@H](O)c1ccc(OC)cc1 | Reversible | Irreversible | Irreversible | – | – | – | – | –
